Assay results taken from ChEMBL document CHEMBL3588803, “Design, synthesis and pharmacology of 1,1-bistrifluoromethylcarbinol derivatives as liver X receptor β-selective agonists” (Bioorg Med Chem Lett, 2015).

Key:
Hamster [1] = experiment: Increase in ABCA1 gene expression in Bio F1B hamster intestine at 100 mg/kg, po; assay type: functional, Cricetinae
How it was run: (§1)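 Bio F1B hamsters were fed a high-fat, high-cholesterol diet and dosed orally. Gene expression was measured in intestine (ABCA1, ABCG5, ABCG8) and in peripheral blood (ABCA1).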

[2] = Plasma concentration in CE-2 chow diet-fed golden Syrian hamster at 100 mg/kg, po after 4 hrs by HPLC-LC-MS/MS method; assay type: ADME, organism-based, Mesocricetus auratus
How it was run: (§2)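 Hamsters on chow diet received a single oral dose of 100 mg/kg. Heparin plasma was drawn from a forearm vein at 0.5, 1, 2, 3, 4, 6, 8, 10 and 24 h after dosing. Concentrations of parent drug and its carboxylic acid metabolite were measured in plasma.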

Hamster [3] = experiment: Effect in lipid profiles in Bio F1B hamster fed with high fat and cholesterol diet assessed as triglyceride level at 10 mg/kg, po relative to control; assay type: organism-based; details: cricetinae, in vivo
Hamster [4] = experiment: Hypolipidemic effect in Bio F1B hamster fed with high fat and cholesterol diet assessed as HDL-cholesterol level at 100 mg/kg, po relative to control; assay type: functional, Cricetinae
Hamster [5] = experiment: Increase in ABCG5 gene expression in Bio F1B hamster intestine at 100 mg/kg, po; assay type: functional, Cricetinae; how it was run: as §1
Hamster [6] = experiment: Increase in ABCA1 gene expression in Bio F1B hamster intestine at 30 mg/kg, po; assay type: functional, Cricetinae; how it was run: as §1
[7] = Plasma concentration in CE-2 chow diet-fed golden Syrian hamster at 100 mg/kg, po after 24 hrs by HPLC-LC-MS/MS method; assay type: ADME, organism-based, Mesocricetus auratus; how it was run: as §2
[8] = Plasma concentration in CE-2 chow diet-fed golden Syrian hamster at 100 mg/kg, po after 0.5 hrs by HPLC-LC-MS/MS method; assay type: ADME, organism-based, Mesocricetus auratus; how it was run: as §2
Syrian golden hamster = experiment: Drug metabolism in CE-2 chow diet-fed golden Syrian hamster assessed as 4-(4-(1,1,1,3,3,3-Hexafluoro-2-hydroxypropan-2-yl)-2,6-di-n-propylphenoxy)-butanoic acid formation at 100 mg/kg, po after 0.5 to 24 hrs by HPLC-LC-MS/MS method; assay type: ADME, organism-based, Mesocricetus auratus; details: in vivo; how it was run: as §2
[9] = Plasma concentration in CE-2 chow diet-fed golden Syrian hamster at 100 mg/kg, po after 1 hr by HPLC-LC-MS/MS method; assay type: ADME, organism-based, Mesocricetus auratus; how it was run: as §2
[10] = Plasma concentration in CE-2 chow diet-fed golden Syrian hamster assessed as 4-(4-(1,1,1,3,3,3-Hexafluoro-2-hydroxypropan-2-yl)-2,6-di-n-propylphenoxy)-butanoic acid level at 100 mg/kg, po after 3 hrs by HPLC-LC-MS/MS method; assay type: ADME, organism-based, Mesocricetus auratus; details: in vivo; how it was run: as §2
[11] = Plasma concentration in CE-2 chow diet-fed golden Syrian hamster at 100 mg/kg, po after 8 hrs by HPLC-LC-MS/MS method; assay type: ADME, organism-based, Mesocricetus auratus; how it was run: as §2
Hamster [12] = experiment: Increase in ABCA1 gene expression in Bio F1B hamster peripheral blood at 30 mg/kg, po; assay type: functional, Cricetinae; how it was run: as §1

concentration at 4 h [2]: 290 nM
Activity (Hamster [3]): 97%
concentration at 24 h [7]: 100 nM
concentration at 0.5 h [8]: 310 nM
Drug metabolism (Syrian golden hamster): metabolite_detected
concentration at 1 h [9]: 490 nM
Cp [10]: 409 ng/mL
concentration at 8 h [11]: 420 nM
Structure (SMILES): CCCc1cc(C(O)(C(F)(F)F)C(F)(F)F)cc(CCC)c1OCCCCN1C(=O)NC(C)(c2ccc(OC(C)C)cc2)C1=O (stereo not drawn)
fold change (FC) (Hamster [1]): 5.2
Activity (Hamster [4]): 75%
fold change (FC) (Hamster [5]): 1.3
fold change (FC) (Hamster [6]): 4
fold change (FC) (Hamster [12]): 0.8
